Laboratory results: article PMC12491721 (Acta Pharmaceutica Sinica. B, 2025)

Columns and labels:
GL261 cells [1] = assay: Cytotoxicity, CCK-8; format: cell-based, mouse; details: GL261, 24 h, n = 5
Method in brief: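 GL261 cells were exposed to test compound for 24 h, then incubated 20 min in medium containing 10% CCK-8. Absorbance was read at 450 nm. For the +L arm, the zero-concentration point is cells receiving laser without compound. n = 5.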

PTP1B = assay: In vitro PTP1B proteolysis; format: cell-based, mouse; details: IFN-γ-treated GL261 cells, Western blot
[2] = tested on: intratumoral CD8+ T cells; assay: Exhaustion markers PD-1 and Tim3 in tumor-derived T cells; format: cell-based, mouse; details: for Tim3 expression (Tim3-positive cells) / PD-1 expression (PD-1-positive cells): 5 μmol/L, 48 h, n = 3, mean ± SD; for Tim3 expression (Tim3-positive cells): untreated 65.6 ± 4.84%; for PD-1 expression (PD-1-positive cells): untreated 69.6 ± 6.46%; for PD-1 and Tim3 levels: 24 h, no significant differences between the two groups
GL261 tumor [3] = assay: Therapeutic efficacy in subcutaneous GL261 GBM model; format: in vivo, C57BL/6 mice; details: subcutaneous GL261, i.v. 3 mg/kg VPF equivalent, +L
GL261 tumor [4] = assay: Immune cell analysis of tumor tissues, flow cytometry; format: in vivo, C57BL/6 mice; details: for apoptosis rate of T cells within tumor tissues vs saline group: CD8+Annexin V+, +L groups
Method in brief: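 Female C57BL/6 mice (6 weeks) bore left-flank tumours from 5 × 10^6 subcutaneous GL261 cells. Treatment was i.v. at 3 mg/kg VPF equivalent; +L groups received 671 nm laser, 100 mW, 15 min, 3 h post-injection. On Day 3, tumours were enzymatically dissociated, Fc-blocked 5 min and antibody-stained 45 min. Flow cytometry gated CD45+CD3+CD8+ cytotoxic T cells and CD8+Annexin V+ damaged T cells. n = 5.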

[5] = Drug loading capacity calculated from molecular weights; format: physicochemical
Method in brief: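 Loading was calculated as (PROTAC MW 1411.59 + VPF MW 702.81) divided by the MW of the whole prodrug conjugate (2595.98). The cathepsin B-cleavable RRK peptide (464.61) is excluded from the numerator.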

MMP-9 = assay: Enzyme cleavage, HPLC; format: in vitro ADME; details: pH 5.5 MES buffer, 37 °C, 10 μg/mL enzyme
Method in brief: (§1)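 The self-assembled nanoparticle was incubated at 37 °C in pH 5.5 MES buffer with 10 μg/mL of a single protease: Cat B, Cat D, Cat E, Cat L, caspase-3 or MMP-9. Cat B was also tested in the presence of its irreversible inhibitor Z-FA-FMK. Parent conjugate and cleavage products were followed by HPLC.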

Cat D = assay: Enzyme cleavage, HPLC; format: in vitro ADME; details: pH 5.5 MES buffer, 37 °C, 10 μg/mL enzyme
Method in brief: as §1

GL261 cells [6] = assay: Coculture assay, lysis of GL261 cells by T cells; format: cell-based, mouse; details: T cells treated 5 μmol/L 48 h, coculture 1 h, CCK-8, n = 3
Method in brief: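 Intratumoral CD8+ T cells were isolated with CD8 microbeads from subcutaneous GL261 flank tumours in C57BL/6 mice and kept in RPMI1640 with 10% FBS at 37 °C, 5% CO2. They were stained with Far red CFSE and treated 48 h at 5 μmol/L. They were then cocultured 1 h with green CFSE-labelled GL261 cells. GL261 viability was measured by CCK-8.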

[7] = Brain accumulation in orthotopic GBM model, NIRF imaging; format: in vivo, BALB/c-nu mice; details: for time of peak accumulation in brain: orthotopic GL261, i.v., NIRF imaging
Method in brief: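 Orthotopic model: 1 × 10^5 GL261 cells in saline were injected stereotactically into the brains of BALB/c-nu mice (2.0 mm lateral, 0.5 mm anterior to bregma, 3.0 mm depth, 1 μL/min). Test compound or VPF was given i.v. at an equivalent 3 mg/kg VPF content. Brain accumulation was followed by whole-body NIRF imaging, with ex vivo NIRF imaging of GBM tissue at 6 h.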

Cat B = assay: Target enzyme-specific cleavage, HPLC; format: in vitro ADME; details: pH 5.5 MES buffer, 37 °C, 10 μg/mL Cat B
Method in brief: as §1

intratumoral T cells = assay: Extracellular IFN-γ release from tumor-derived T cells; format: cell-based, mouse; details: n = 3
[8] = Hydrodynamic size by dynamic light scattering; format: physicochemical; details: DLS, aqueous condition (saline, 1 mg/mL), mean ± SD, n = 5
Method in brief: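 Nanoassemblies formed spontaneously in aqueous medium without carrier. They were dispersed at 1 mg/mL in saline and sized by dynamic light scattering (hydrodynamic diameter). Morphology was checked by TEM.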

GL261 cells [9] = assay: Intracellular ROS generation, DCFH-DA; format: cell-based, mouse; details: GL261, 5 μmol/L 24 h, n = 3
Method in brief: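 GL261 cells were treated 24 h at 5 μmol/L, then loaded with DCFH-DA for 30 min before irradiation (40 mW, 500 s) or no irradiation. Intracellular DCF fluorescence was the read-out. n = 3.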

caspase-3 = assay: Enzyme cleavage, HPLC; format: in vitro ADME; details: pH 5.5 MES buffer, 37 °C, 10 μg/mL enzyme
Method in brief: as §1

Cat L = assay: Enzyme cleavage, HPLC; format: in vitro ADME; details: pH 5.5 MES buffer, 37 °C, 10 μg/mL enzyme
Method in brief: as §1

Cat E = assay: Enzyme cleavage, HPLC; format: in vitro ADME; details: pH 5.5 MES buffer, 37 °C, 10 μg/mL enzyme
Method in brief: as §1

[10] = absence of laser irradiation (-L)

In the case of `Cc1cc(-c2c3ccccc3c(Br)c3sc(C)c(C)c23)cc(C)c1O[C@H](Cc1ccccc1)C(=O)O` [ertiprotafib, reference compound], the cytotoxicity (GL261 cells [1]; CCK-8, without laser (-L)) is reported as “minimum GBM cell death”, the PTP1B levels (PTP1B; pERK and pAKT decreased) is reported as “no changes in PTP1B levels” and the “Tim3 expression (Tim3-positive cells)” value [2] is reported as 47.53 ± 3.11%. The “PD-1 expression (PD-1-positive cells)” value [2] was 57.43 ± 5.29% and the “PD-1 and Tim3 levels” value [2] was “lower PD-1 and Tim3 levels compared to untreated cells”.
With VPF–KALAPYIPRRK–ertiprotafib [PNPTP1B] the “time to complete regression in all mice” value (GL261 tumor [3]) was ≤ 8 days, the “apoptosis rate of T cells within tumor tissues vs saline group” value (GL261 tumor [4]) was “no significant differences” and the “increase in cytotoxic T cells in tumor tissues, (+L) relative to (-L) group” value (GL261 tumor [4]; CD45+CD3+CD8+, Day 3, n = 5) was 1.2 fold. The “drug loading capacity, PROTAC share” value [5] was 54.4%, the “drug loading capacity, VPF share” value [5] was 34.2% and the cytotoxicity (GL261 cells [1]; CCK-8, with laser irradiation (+L)) was “even more potent tumor-killing effect”. The cytotoxicity (GL261 cells [1]; CCK-8, without laser (-L)) was “significantly greater cytotoxicity than ertiprotafib”, the “stability with MMP-9” value (MMP-9) was “stable” and the “stability with Cat D” value (Cat D) was “stable”. For the same compound, the “GL261 cell lysis by cocultured T cells” value (GL261 cells [6]) was “significantly increased”, the “brain fluorescence intensity relative to VPF” value ([7]; orthotopic GL261, i.v. 3 mg/kg VPF equivalent, 6 h post-injection, NIRF, n = 3) was 2.16 fold and the “time of peak accumulation in brain” value [7] was 6 h. For the same compound, the “time to complete cleavage into PROTAC and VPF–K” value (Cat B) was ≤ 1 h, the “extracellular release of IFN-γ” value (intratumoral T cells) was “higher quantity” and the “average diameter (hydrodynamic size)” value [8] was 87.79 ± 1.25 nm. The “intracellular ROS generation” value (GL261 cells [9]; [10]) was “no ROS generation was detected”, the “intracellular ROS generation” value (GL261 cells [9]; laser 40 mW 500 s (+L)) was “nearly identical” and the “stability with caspase-3” value (caspase-3) was “stable”. The “stability with Cat L” value (Cat L) was “stable”, the “PTP1B and related downstream proteins (pERK, pAKT) levels” value (PTP1B; 5 μmol/L, 24 h) was “fully restored to levels similar to those in IFN-γ-untreated cells” and the “stability with Cat E” value (Cat E) was “stable”. For the same compound, the “Tim3 expression (Tim3-positive cells)” value [2] was 30.2 ± 4.33%, the “PD-1 expression (PD-1-positive cells)” value [2] was 42.47 ± 6.41% and the “PD-1 and Tim3 levels” value [2] was “lower PD-1 and Tim3 levels compared to untreated cells”.
For verteporfin [VPF, reference compound], the “apoptosis rate of T cells within tumor tissues vs saline group” value (GL261 tumor [4]) was “no significant differences”, the “time of peak accumulation in brain” value [7] was 6 h and the “intracellular ROS generation” value (GL261 cells [9]; [10]) was “no ROS generation was detected”. For the same compound, the “intracellular ROS generation” value (GL261 cells [9]; laser 40 mW 500 s (+L)) was “nearly identical”.
